# Screening results deposited in PubChem BioAssay by several laboratories.
# TPT1 inh = blocks Candida albicans tRNA 2'-phosphotransferase. recombinant caTPT1, FP RNA substrate dephosphorylation. inhibition, % at 5 µM. 300,000 compounds, 0.81% hits;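 active = inhibition above the mean of all tested compounds plus 3 SD, set per screening campaign, cut at about 24% in these data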;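 note: plate controls were DMSO alone for no effect and ferristatin control at 100 nM for full effect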
# CSN deneddyl inh = CSN deneddylation inhibition; Purified CSN, SCF-Nedd8-OG deneddylation, fluorescence polarization; inhibition, % at 12.5 µM; 360,000 compounds, 0.38% hits;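 active = pattern-corrected inhibition above about 35%, with an unprinted fluorescence ratio check between 0.5 and 1.5, limit read from the data, passing the limit was not always enough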;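 note: 0% = enzyme with substrate and 100% = substrate without enzyme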
# Target sequence (Q92905 whole entry, looked up, one chain of several): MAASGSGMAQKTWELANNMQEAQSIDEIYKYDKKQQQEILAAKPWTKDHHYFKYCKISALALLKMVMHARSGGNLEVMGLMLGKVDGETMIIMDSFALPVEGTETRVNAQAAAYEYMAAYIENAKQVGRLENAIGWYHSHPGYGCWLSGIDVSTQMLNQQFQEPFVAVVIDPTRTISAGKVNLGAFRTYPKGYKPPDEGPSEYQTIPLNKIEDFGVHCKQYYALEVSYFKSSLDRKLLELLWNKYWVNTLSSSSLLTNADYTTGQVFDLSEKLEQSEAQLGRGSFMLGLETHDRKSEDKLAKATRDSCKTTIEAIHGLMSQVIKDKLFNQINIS
#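 Material: purified human Csn5 enzyme expressed in HEK293T cells / Medium: Tris buffer pH 7.5, NaCl, DTT, Tween-20, trehalose, ovalbumin / Compound dosing: 12.5 µM single point / Schedule: 90 min incubation of compound, enzyme and substrate at room temperature / Signal: fluorescence polarization of the substrate / Control set: no-enzyme wells high, enzyme-with-substrate wells low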
# HNF4A DNA FP = change in binding of human HNF4 alpha to DNA; HNF4a-FITC DNA binding, fluorescence polarization, 1 h; 360,000 compounds, 0.3% hits; P41235; activity change, % at 10 µM; in the data active = activity change above about 30%, passing the limit was not always enough
# Rpn11 inh = blocks the human proteasome subunit Rpn11 | O00487 | human 26S proteasome, Ub4-pepOG fluorescence polarization; 20S core pre-blocked with epoxomicin | inhibition, % at 20 µM | 360,000 compounds, 0.59% hits | AID 588493;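 active = inhibition at 20 µM, scaled to each plate's controls, above about 33%, limit read from the data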
# Myeloid diff 2 = compounds promoting myeloid differentiation; ER-HoxA9 myeloid progenitors, lysozyme-GFP differentiation, flow cytometry; calls only at 10 µM; 360,000 compounds, 1% hits; AID 624256;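 active = normalized GFP-positive differentiation at or above the plate's own cutoff, the solvent-only control mean plus 3 SD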;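 note: cells exposed to compound for four days before flow analysis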
# Rpn11 inh conf = confirmation of human proteasome Rpn11 inhibitors. shares compounds with Rpn11 inh. purified human 26S proteasome, Ub4-pepOG fluorescence polarization; proteasome pretreated with epoxomicin. inhibition, % at 20 µM. 1,900 compounds, 29% hits
# MMP-2 inh = MMP-2 (human) inhibition counter-screen. shares compounds with Rpn11 inh. recombinant MMP-2, FRET peptide cleavage fluorescence. 1,900 compounds, 4% hits. inhibition, % at 20 µM;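 note: human MMP-2 activated beforehand with APMA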
# Thrombin inh = blocks bovine thrombin, flagging nonselective RPN11 hits. shares compounds with Rpn11 inh. bovine thrombin cleavage of Ub4-pepOG, fluorescence polarization. inhibition, % at 20 µM. 1,900 compounds, 13% hits. AID 602333;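 active = mean inhibition at least 40% at 20 µM, or signal 3 deviations below plate average, so some actives read negative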;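 note: plate controls were thrombin with DMSO for no effect and buffer wells lacking thrombin for full effect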
# * = called active by the depositor; i = inactive; · = not tested or not shown; + = active, no number. Compounds with a hit are over-represented: about 2.3% of the library has one in this group of screens. Cut-off read from the data, not from the text of the source, unless noted: active = inhibition above about 40%; inactive = the rest.
SMILES,TPT1 inh,CSN deneddyl inh,HNF4A DNA FP,Rpn11 inh,Myeloid diff 2,Rpn11 inh conf,MMP-2 inh,Thrombin inh
CN(C)CCCNC(=O)/C(=C\c1ccc(-c2cccc([N+](=O)[O-])c2)o1)NC(=O)c1ccccc1,3.2,4.1,-9.5,-6.3,i,·,·,·
CCOC(=O)N1CCN(C(=O)CCNS(=O)(=O)c2ccccc2)CC1,0.7,0.3,-1.5,-5.0,i,·,·,·
COc1cc(/C=C2/SC(=S)N(CC(=O)O)C2=O)ccc1OC(=O)c1ccco1,4.9,10.5,29.4,45.0*,i,19.2,-8.2,15.4
COc1cccc(C=C2SC(=S)NC2=O)c1,·,2.5,2.2,10.0,i,·,·,·
CCCn1c(SCc2nc3sc(C)c(C)c3c(=O)[nH]2)nc2ccccc2c1=O,2.7,10.1,20.1,40.8*,i,30.4,4.2,20.2
Cc1cc(C)c2c(-n3cccc3)c(C(=O)NNS(=O)(=O)c3ccc(Cl)cc3)sc2n1,1.9,4.3,0.7,0.6,i,·,·,·
CC1Nc2ncnc(N3CCc4ccccc4C3)c2N(Cc2ccc(Cl)cc2)C1=O (stereo not drawn),11.6,13.5,30.9,43.1*,i,30.6,3.8,15.3
Cc1ccc(C(=O)N=c2sccn2C)cc1S(=O)(=O)N1CCOCC1,-3.4,-0.4,37.3*,68.5*,i,0.6,30.1,14.0
CC(=O)N(CCCN1CCOCC1)Cc1ccncc1,-2.0,1.1,18.1,39.6*,i,-5.5,-0.4,-10.0
COc1ccc(NC(=O)c2cccc3c(-c4cccnc4)coc23)cc1,·,5.5,-5.2,63.1*,i,41.9*,-125.5,3.6
Cc1ccc([C@@H]2C[C@H]3[C@@H](CN2S(=O)(=O)c2ccc(C)cc2)C(=O)C[C@@H](c2ccccc2)N3S(=O)(=O)c2ccc(C)cc2)cc1,·,-7.1,1.3,-4.6,i,·,·,·
CN(C)c1ccc(N=Cc2nc(-c3ccccc3)oc2OC(=O)c2ccccc2)cc1,5.8,-4.0,1.6,48.2*,i,48.6*,-0.2,+
CSCC[C@H](NC(=O)[C@H](Cc1ccccc1)n1c(=O)[nH]c2ccccc2c1=O)C(=O)N1CCC[C@H]1C(=O)O,2.5,1.1,0.4,-5.1,i,·,·,·
Cc1ccccc1-n1c(C)cc(/C=C2/C(=N)N3C(c4ccccc4)=CSC3=NC2=O)c1C,8.8,28.1,16.6,103.2*,i,27.1,22.7,28.7
O=C(CCCSc1nc(-c2ccco2)cc(C(F)(F)F)n1)NCc1cccs1,5.3,3.8,4.9,33.4*,i,11.4,-6.1,5.9
CCCCCCCCCCCCCCC(O)C[N+](C)(CCO)CCO (stereo not drawn),·,-1.8,3.1,82.6*,·,42.3*,-21.2,-27.3
O=C1c2ccccc2/C(=C\c2ccc(Br)s2)N1c1ccccc1,·,7.8,20.1,40.9*,i,-2.5,1.2,2.5
CCCCN(C)C(=O)c1sc(=O)n(Cc2c(C)cccc2C)c1C,·,-0.8,-1.7,-3.6,i,·,·,·
O=C1NC(=S)SC1=Cc1ccc2c(c1)OCO2,·,4.5,-1.0,3.8,i,·,·,·
Nc1c(C(=O)CSc2nnnn2-c2ccccc2)c(=O)[nH]c(=O)n1C1CC1,·,6.6,2.0,-1.6,i,·,·,·
COc1ccccc1Nc1nnc(Cc2ccccc2)c(=O)[nH]1,2.4,1.4,-2.4,-0.9,i,·,·,·
COC(=O)C1=CCCCC(O)=C1C(=O)OC,·,7.4,-0.7,-10.3,i,·,·,·
CN1/C(=C/C(=O)c2nc(S(C)(=O)=O)ncc2Cl)C(C)(C)c2ccccc21,10.8,9.9,4.3,49.2*,·,2.2,-18.2,10.8
Cc1cc(Br)ccc1SCC(=O)OCC(=O)NC(C)c1ccccc1 (stereo not drawn),-2.4,-9.9,-3.6,4.8,i,·,·,·
